The results in this text go back to ChEMBL document CHEMBL1140400, “Synthesis and anthelmintic properties of arylquinolines with activity against drug-resistant nematodes” (2005).

Assay type in all cases: functional
The test system of experiment [1] is Haemonchus contortus. Description: Lethal dose against Haemonchus contortus using NemaTox assay. Put shortly: (§1)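 Larval development assay in agar matrix: 80–100 nematode eggs per well with compound at twofold serial dilutions from 100 μg/mL downward; wells supplemented with nutrient medium, incubated at 26 °C until control larvae reached the L3 stage. Day 5 qualitative larval assessment; LD99 taken as lowest concentration inhibiting development in 99% of larvae present.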

In experiment [2] the test system is Teladorsagia circumcincta. Description: Lethal dose against Ostertagia circumcincta using NemaTox assay. Put shortly: as §1
The test system of experiment [3] is Haemonchus contortus. The experiment is described as follows: Lethal dose against Haemonchus contortus Lawes ( levamisole and benzimidazole resistant) using NemaTox assay. Put shortly:
as §1

The subject of experiment [4] is Trichostrongylus colubriformis. The experiment is described as follows: Lethal dose against Trichostrongylus colubriformis using NemaTox assay. In outline: as §1
Experiment [5] concerns Haemonchus contortus. Description: Lethal dose against Haemonchus contortus VSRG (benzimidazole resistant) using NemaTox assay. In outline:
as §1

The test system of experiment [6] is Haemonchus contortus. The experiment is described as follows: Lethal dose against Haemonchus contortus CAVR (ivermectin resistant) using NemaTox assay. Put shortly: as §1
The subject of experiment [7] is Haemonchus contortus. The experiment is described as follows: Lethal dose against Haemonchus contortus (susceptible) using NemaTox assay. In outline:
as §1

In experiment [1], `COc1cc(Cl)nc2ccccc12` showed an LD99 of 25 µg/mL.
For the compound `COc1cc(OC)c2cc(Cl)ccc2n1`, the LD99 in experiment [2] came out at 13 µg/mL; in experiment [3] it was 8.8 µg/mL; in experiment [4], 25 µg/mL; in experiment [1], 12.5 µg/mL; in experiment [5], 13 µg/mL; in experiment [6] it was 6.3 µg/mL. The compound further came in with an LD99 in experiment [7] of 13 µg/mL.
Take `COc1nc2ccccc2c(OC)c1-c1ccccc1`: the LD99 in experiment [1] worked out at 25 µg/mL.
The compound `COc1cc(OC)c2c(C)cc(C)cc2n1` showed an LD99 in experiment [1] of 25 µg/mL.
Regarding `COc1cc(OC)c2cccc(-c3ccccc3)c2n1`, the LD99 in experiment [2] stood at 6.3 µg/mL; in experiment [3], 6.3 µg/mL; in experiment [4], 50 µg/mL; in experiment [1], 12.5 µg/mL; in experiment [5] it was 4.4 µg/mL; in experiment [6], 3.1 µg/mL. Further, the LD99 in experiment [7] is 6.3 µg/mL.
As to `COc1ccc(-c2cccc3c(OC)cc(OC)nc23)cc1`, the LD99 in experiment [2] was determined as 3.1 µg/mL; in experiment [3], 3.1 µg/mL; in experiment [4], 6.3 µg/mL; in experiment [1], 12.5 µg/mL; in experiment [5], 6.3 µg/mL; in experiment [6], 3.1 µg/mL. This compound also displayed an LD99 in experiment [7] of 6.3 µg/mL.
On to `COc1ccc(-c2ccc3nc(OC)cc(OC)c3c2)cc1`, for which the LD99 in experiment [2] amounted to 3.1 µg/mL; in experiment [3], 1.6 µg/mL; in experiment [4], 3.1 µg/mL; in experiment [1] it was 3.1 µg/mL; in experiment [5], 2.2 µg/mL; in experiment [6], 1.6 µg/mL. The compound further displayed an LD99 in experiment [7] of 3.1 µg/mL.
For the compound `COc1cc(OC)c2cc(-c3ccccc3)ccc2n1`, the LD99 in experiment [2] was 3.1 µg/mL; in experiment [3], 3.1 µg/mL; in experiment [4], 6.3 µg/mL; in experiment [1], 3.1 µg/mL; in experiment [5] it was 3.1 µg/mL; in experiment [6], 3.1 µg/mL. The same compound gave an LD99 in experiment [7] of 3.1 µg/mL.
Regarding `c1ccc([C@H]2CN3CCSC3=N2)cc1` [LEVAMISOLE], the LD99 in experiment [3] is more than 100 µg/mL; in experiment [5], 1.6 µg/mL; in experiment [6], 0.78 µg/mL; in experiment [7] it was 1.6 µg/mL.
In the case of `c1ccc2[nH]c(-c3cscn3)nc2c1` [THIABENDAZOLE], the LD99 amounted to 5 µg/mL in experiment [3], 5 µg/mL in experiment [5], 0.16 µg/mL in experiment [6] and 0.16 µg/mL in experiment [7].
